Where “and” joins values, the source holds several entries; their conditions need not be identical. Identical values can stand only once.
Experiments:
Rattus norvegicus [1] = organism: Rattus norvegicus; assay: In vitro inhibition of [3H]5-HT uptake into rat whole brain; format: functional, organism-based
Mus musculus [2] = assay: Antidepressant potential was assessed by the prevention of tetrabenazine-induced ptosis in mice by intraperitoneal administration; format: functional
How it was run: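 Male NMRI mice (SPF-71, KF), 20-30 g, randomly assigned to groups of 10. Compounds dissolved in 1% methylcellulose and given ip at 10 mL/kg body weight. Ptosis procedure follows an earlier cited method.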

Rattus norvegicus [3] = organism: Rattus norvegicus; assay: In vitro inhibition of [3H]dopamine uptake into rat corpus striatum; format: functional, organism-based
Mus musculus [4] = assay: (§1) Lethal dose (toxicity) was determined by intraperitoneal administration in mice; format: organism-based; details: in vivo, ip
How it was run: (§2)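 Male NMRI mice (SPF-71, KF), 20-30 g, randomly assigned to groups of 10. Compounds were dissolved in 1% methylcellulose and given intraperitoneally at 10 mL/kg body weight.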

Mus musculus [5] = assay: Antidepressant potential was assessed by the potentiation of yohimbine-induced toxicity in mice by intraperitoneal administration; format: functional
How it was run: (§3)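 Male NMRI mice (SPF-71, KF), 20-30 g, were randomized into groups of 10. Compounds were dissolved in 1% methylcellulose, dosed at 10 mL/kg, and given ip 30 min before yohimbine hydrochloride (20 mg/kg sc). Deaths were counted after 18 h. ED50 was the dose at which 50% of animals died.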

Rattus norvegicus [6] = organism: Rattus norvegicus; assay: In vitro inhibition of [14C]norepinephrine uptake into rat hypothalamus; format: functional, organism-based
[7] = as §1; format: organism-based; details: mouse, in vivo, ip; how it was run: as §2
Mus musculus [8] = assay: Antidepressant potential was assessed by the potentiation of yohimbine-induced toxicity in mice by intraperitoneal administration.; format: functional; how it was run: as §3
Mus musculus [9] = assay: (§4) Lethal dose (toxicity) was determined by intraperitoneal administration in mice.; format: organism-based; details: in vivo, ip; how it was run: as §2
Mus musculus [10] = assay: Antidepressant potential was assessed by the prevention of tetrabenazine-induced ptosis in mice by intraperitoneal administration; Inactive; format: functional; details: ip
Mus musculus [11] = assay: Antidepressant potential was assessed by the potentiation of yohimbine-induced toxicity in mice by intraperitoneal administration; Inactive; format: functional; details: ip; how it was run: as §3
[12] = as §4; format: organism-based; details: mouse, in vivo, ip; how it was run: as §2
Mus musculus [13] = assay: Antidepressant potential was assessed by the prevention of tetrabenazine-induced ptosis in mice by intraperitoneal administration.; format: functional
[14] = Mus musculus, ip, read-out: ED50

Row | Compound | IC50 (Rattus norvegicus [1]) [nM] | IC50 (Rattus norvegicus [3]) | LD50 (Mus musculus [4]) | ED50 (Mus musculus [5]) [mg/kg] | IC50 (Rattus norvegicus [6]) | LD50 [7] [mg/kg] | ED50 (Mus musculus [8]) | LD50 (Mus musculus [9]) [mg/kg] | also measured
1 | CCCN1CCC[C@@H]2[C@@H](c3ccccc3)c3ccccc3[C@@H]21 (racemic) | > 10000 | 110 nM | 57 mg/kg | 3.5 | 410 nM |  |  |  | ED50 (Mus musculus [2]): 0.8 mg/kg
2 | CN1CCC[C@@H]2[C@@H](c3ccccc3)c3ccccc3[C@@H]21 (racemic) | 10000 | 100 nM |  |  | 120 nM | 46.7 |  |  | ED50 (Mus musculus [2]; [14]): 0.4 mg/kg; ED50 (Mus musculus [5]; [14]): 1.3 mg/kg
3 | CN1Cc2c(N)cccc2C(c2ccccc2)C1 (stereo in doubt; (-)) [NOMIFENSINE] |  |  |  |  |  |  | 20.2 mg/kg | 170 | 
4 | CN1Cc2c(N)cccc2C(c2ccccc2)C1 (racemic) [NOMIFENSINE] |  |  |  |  |  |  | 1.1 mg/kg | 141 | 
5 | CN1Cc2c(N)cccc2C(c2ccccc2)C1 (stereo in doubt; (+)) [NOMIFENSINE] |  |  |  |  |  |  | 0.55 mg/kg | 49.5 | 
6 | CN1CCC[C@@H]2[C@@H](c3ccccc3)c3ccccc3[C@@H]21 |  | 300 nM | 72 mg/kg and 91 mg/kg | 0.86 | 500 nM and 60 nM |  |  |  | ED50 (Mus musculus [10]): 10 mg/kg; ED50 (Mus musculus [11]): 5 mg/kg; ED50 (Mus musculus [2]): 0.37 mg/kg
7 | Nc1ccc([C@H]2c3ccccc3[C@@H]3NCCC[C@H]23)cc1 |  | 20 nM and 50 nM |  |  | 5 nM and 15 nM | 78 | 0.07 mg/kg and 0.15 mg/kg |  | IC50 (Rattus norvegicus [1]; Rattus norvegicus, 1 h): > 10000 nM; LD50 [12]: 43 mg/kg
8 | Nc1ccc([C@H]2c3ccccc3[C@@H]3NCCC[C@H]23)cc1 (racemic) |  | 44 nM |  |  | 18 nM |  | 0.06 mg/kg | 37 | ED50 (Mus musculus [13]): 0.044 mg/kg
9 | CCCN1CCC[C@@H]2[C@@H](c3ccccc3)c3ccccc3[C@@H]21 | > 10000 | 40 nM and 200 nM | 35 mg/kg | 1.2 | 36 nM and 200 nM | 39 |  |  | ED50 (Mus musculus [10]): 5 mg/kg; ED50 (Mus musculus [11]): 5 mg/kg; ED50 (Mus musculus [2]; [14]): 0.4 mg/kg
